Assay outcomes (PubChem)
In the library only some 3.7% were active in any assay of this set; here they are far more common.
hERG rescue – hERG (human) protection from proarrhythmic block; CHO-hERG, FluxOR thallium flux, dofetilide IC70 present; activation (rescue from dofetilide block), less the hit threshold, % at 10 µM; 310,000 tested, 0.51% active;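 active = activation above the mean of controls blocked by dofetilide plus 5 SD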;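 also: thallium influx through hERG after potassium depolarization seen as dye fluorescence rise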
KCNK3 inh – human KCNK3 channel inhibition, primary screen | 340,000 tested, 0.84% active | CHO-KCNK3 thallium flux, FluxOR fluorescence; hits give low values | O14649 | B-score at 10 µM;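 active = B-score under library mean minus 4 SD, starting fluorescence ratio at most library mean plus 5 SD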;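 also: more negative B-score means stronger inhibition of thallium flux through KCNK3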
Target sequence (O14649 whole entry, looked up): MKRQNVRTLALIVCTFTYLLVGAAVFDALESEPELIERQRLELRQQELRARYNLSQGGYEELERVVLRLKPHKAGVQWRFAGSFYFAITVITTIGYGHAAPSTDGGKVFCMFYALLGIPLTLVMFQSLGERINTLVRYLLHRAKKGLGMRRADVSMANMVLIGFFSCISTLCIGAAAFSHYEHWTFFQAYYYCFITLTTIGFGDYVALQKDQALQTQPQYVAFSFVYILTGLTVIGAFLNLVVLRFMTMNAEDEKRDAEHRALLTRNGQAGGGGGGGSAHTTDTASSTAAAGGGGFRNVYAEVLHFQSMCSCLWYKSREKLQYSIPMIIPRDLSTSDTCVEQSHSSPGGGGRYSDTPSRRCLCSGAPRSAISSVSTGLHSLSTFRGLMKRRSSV
KCNQ1 inh – inhibitors of human KCNQ1 potassium channel. CHO-K1 KCNQ1, FluxOR thallium flux fluorescence; hits give high values. P51787. B-score at 10 µM. 310,000 tested, 1.3% active;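 active = compounds whose thallium flux B-score, printed positive for inhibition, exceeds three library SD while starting fluorescence stays within three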;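 also: channel opened by potassium depolarization with thallium stimulus after 20 min compound exposure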
Kir21 inh – blocks the mouse Kir2.1 inward-rectifier potassium channel. P35561. HEK293-Kir2.1, FluxOR thallium flux fluorescence; hits give low values. B-score at 10 µM. 310,000 tested, 0.85% active. AID 1672;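 active = fluorescence ratio B-score at or below minus 3 SD of library scores, with starting-brightness B-score within 2 SD, cut at about -4.2 in these data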;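 also: channel flux triggered by added potassium and thallium sulfate stimulus; B-score of peak minus minimum fluorescence over baseline after thallium stimulus; more negative B-score means stronger Kir2.1 block with less thallium influx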
KCNK9 block – inhibitors of human KCNK9 two-pore domain potassium channel; HEK293 KCNK9, FluxOR thallium flux fluorescence; hits give low values; B-score at 10 µM; 310,000 tested, 1.2% active; AID 488922;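 active = ratio B-score over 3 SD below the library mean, with starting fluorescence within 5 SD of its mean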;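 also: negative B-score means less thallium flux so channel inhibition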
Target sequence (Q9NPC2 whole entry, looked up, the tested form may be a part): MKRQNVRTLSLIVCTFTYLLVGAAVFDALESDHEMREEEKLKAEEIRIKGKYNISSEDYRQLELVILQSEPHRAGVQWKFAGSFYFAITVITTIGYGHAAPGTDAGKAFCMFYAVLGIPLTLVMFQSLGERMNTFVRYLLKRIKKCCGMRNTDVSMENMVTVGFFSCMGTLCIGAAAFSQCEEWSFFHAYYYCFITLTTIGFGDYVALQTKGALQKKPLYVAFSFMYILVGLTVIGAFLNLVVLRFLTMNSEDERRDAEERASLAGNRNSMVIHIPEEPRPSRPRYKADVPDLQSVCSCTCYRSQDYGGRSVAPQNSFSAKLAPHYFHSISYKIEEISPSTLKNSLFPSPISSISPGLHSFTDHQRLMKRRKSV
KCNQ1 act – potentiates or activates the human KCNQ1 potassium channel; B-score at 10 µM; AID 2648; CHO-K1 KCNQ1, thallium flux FluxOR fluorescence; hits give high values; P51787; 310,000 tested, 0.35% active;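 active = fluorescence ratio B-score, a plate-corrected score, at least three library SD, with initial intensity B-score within 5 SD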
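Test system: CHO-K1 cells stably expressing KCNQ1 / Medium: assay buffer / Also added: depolarizing K+/Tl+ stimulus, K2SO4 and Tl2SO4 each 12.5 mM in 5x stock / Incubation: 90 min dye loading and 20 min compound exposure, both at room temperature / Signal: thallium influx via FluxOR fluorescence, kinetic imaging / Evaluation: B score of baseline-normalized fluorescence ratio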
KCNK9 block conf – confirmation of human KCNK9 potassium channel inhibitors | shares compounds with KCNK9 block | HEK293 KCNK9 cells, FluxOR thallium flux fluorescence | inhibition, % at 10 µM | 4,900 tested, 43% active;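 active = thallium signal inhibited by more than 5 SD of the compound-free buffer control wells, on both duplicate plates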
Kir2-1 spec – selectivity of KCNK9 modulators against mouse Kir2.1; shares compounds with KCNK9 block; Kir2.1 cells, FluxOR thallium flux fluorescence; inhibition, % at 10 µM; 4,900 tested, 4% active; AID 492993;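 active = thallium signal drop more than 5 SD beyond the mean of the no-compound control wells, seen in both duplicate plates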;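 also: signal is fluorescence rise after thallium addition divided by baseline fluorescence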
KCNK9 uninduced – second check of KCNK9 modulator effects in non-induced HEK293 cells; shares compounds with KCNK9 block; inhibition, % at 10 µM; FluxOR thallium flux; 4,900 tested, 40% active; AID 492997;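 active = thallium signal drop beyond 5 SD of the untreated control mean, on both duplicate plates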
Each line names hits and unclear results; the compound was inactive in the other large screens (follow-up assays come after a bar, where shown).

CC(=O)c1ccc(NC(=S)Nc2ccn(Cc3ccc(Br)cc3)n2)cc1	none
CCN(CC)c1ccc(/C=N/Nc2ccccc2)c(O)c1	none
Cc1nc(CSc2nsc(/C=C/N(C)C)c2C#N)cs1	none
COc1ccc(Cn2nc(-c3ccccc3)c(N3CCCCC3)cc2=O)cc1	KCNQ1 inh 7, KCNK9 block -17 | KCNK9 block conf inactive | Kir2-1 spec inactive | KCNK9 uninduced 28%
CC(C)COc1ccc(CSCCNC(=S)Nc2ccccc2)cc1	KCNQ1 inh 9 | KCNK9 block conf inactive | Kir2-1 spec inactive | KCNK9 uninduced inactive
Cc1ccc(C(=O)Nc2ccccc2-c2ccccc2)cc1S(=O)(=O)Nc1cccc(C)c1C	KCNK3 inh -11.2, KCNQ1 inh 6, KCNK9 block -9.39 | KCNK9 block conf 40.5% | Kir2-1 spec inactive | KCNK9 uninduced 41.5%
CCN(CC(=O)Nc1c(F)cccc1F)C(=O)c1cccc(S(=O)(=O)N2CCCc3ccccc32)c1	none (no result: hERG rescue, KCNQ1 inh, Kir21 inh, KCNK9 block, KCNQ1 act)
CN(C(=O)COC(=O)C1(C)CC1(Cl)Cl)c1c(N)n(Cc2ccccc2)c(=O)[nH]c1=O (stereo unspecified)	none (no result: hERG rescue, KCNQ1 inh, Kir21 inh, KCNK9 block, KCNQ1 act)
N#C/C(=C/C1=C(N2CCOCC2)C(=C/c2ccc(Cl)cc2Cl)/CC1)C(=O)Nc1ccccc1F	none (no result: hERG rescue, KCNQ1 inh, Kir21 inh, KCNK9 block, KCNQ1 act)
O=[N+]([O-])c1ccc(S(=O)(=O)NNC(=S)NCCc2ccccc2)cc1	none
Cc1cc(C)c(C)c(S(=O)(=O)NCCCN2CCCC2=O)c1C	none
COc1ccc(C(=O)C(C)OC(=O)c2nc3nccc(C)n3n2)cc1 (stereo unspecified)	none (no result: hERG rescue, KCNQ1 inh, Kir21 inh, KCNK9 block, KCNQ1 act)
C(=N\N1CCN(Cc2ccccc2)CC1)/c1ccccc1	none
COc1ccccc1NC(=O)C1CC(O)CN1C(=O)Oc1ccccc1 (stereo unspecified)	none
CCOC(=O)c1c(C)oc2ccc(NS(=O)(=O)c3ccc4c5c(cccc35)C(=O)N4)cc12	KCNK9 block -10 | KCNK9 block conf 36.5% | Kir2-1 spec inactive | KCNK9 uninduced inactive
Cc1cc(C(=O)c2ccccc2)c(NC(=O)CN2CCOCC2)s1	none
CCc1ccc([C@H]2C(C(=O)O)=C[C@@H](CC3CCCC3)N2S(=O)(=O)c2ccc(C)cc2)cc1	none (no result: hERG rescue, KCNQ1 inh, Kir21 inh, KCNK9 block, KCNQ1 act)
CCN1CCN(C(=S)Nc2sc(C)c(-c3ccccc3)c2C(=O)OC)CC1	KCNQ1 inh 6 | KCNK9 block conf inactive | Kir2-1 spec inactive | KCNK9 uninduced inactive
CN(C)/C=c1\sc2c(C#N)cc(C(=O)c3ccc(Br)cc3)n2c1=O	KCNK9 block -8.4 | KCNK9 block conf 36% | Kir2-1 spec 62% | KCNK9 uninduced 78%
Cc1ccc(SCc2cc(=O)[nH]c(Nc3nc(C)c4ccc(C)cc4n3)n2)cc1	none
Cc1cc(C(C)(C)C)oc1C(=O)N(CC(=O)NC1CCCC1)Cc1ccccc1Cl	none
CCOc1ncccc1C(=O)OCC(=O)Nc1cc(S(=O)(=O)N2CCOCC2)ccc1C	none
CCN(c1ccccc1)S(=O)(=O)c1cc([N+](=O)[O-])ccc1N	Kir21 inh -7, KCNK9 block -11 | KCNK9 block conf 41% | Kir2-1 spec 31% | KCNK9 uninduced 33%
O=C(COc1ccc2ccccc2c1)Nc1cccc2cccnc12	KCNK9 block -8.7 | KCNK9 block conf 46% | Kir2-1 spec inactive | KCNK9 uninduced 39%
CC(C)(C)Nc1nc(-c2ccc3c(c2)CCN3C(=O)C2CC2)cs1	none
N/C(=N\OC(=O)c1cccc(Cn2cc(C(F)(F)F)ccc2=O)c1)c1ccc(Cl)cc1	KCNK9 block -11.9 | KCNK9 block conf 45.5% | Kir2-1 spec inactive | KCNK9 uninduced inactive
Cc1ccc(C(=O)CSC2=C(C#N)C(c3ccco3)C3=C(CC(C)(C)CC3=O)N2)cc1 (stereo unspecified)	KCNK3 inh -10, KCNK9 block -8.4 | KCNK9 block conf 46% | Kir2-1 spec inactive | KCNK9 uninduced 33%
CCCCn1c(SCC(=O)c2ccc(O)c(O)c2)nc2ccsc2c1=O	KCNK9 block -16 | KCNK9 block conf 40% | Kir2-1 spec inactive | KCNK9 uninduced inactive
O=[N+]([O-])c1ccc(C(=S)N2CCC(Cc3ccccc3)CC2)cc1	KCNK9 block -12.7 | KCNK9 block conf inactive | Kir2-1 spec inactive | KCNK9 uninduced inactive
CCCOc1c(Br)cc(C2C3=C(CCCC3=O)N(C)C3=C2C(=O)CCC3)cc1OC	none
CCOc1ccc(Br)cc1S(=O)(=O)Nc1ccccc1N1CCOCC1	KCNK9 block -10 | KCNK9 block conf inactive | Kir2-1 spec inactive | KCNK9 uninduced inactive
O=C(O)CCCCCN1C(=O)/C(=C/c2cn(-c3ccccc3)nc2-c2cccs2)SC1=S	none (no result: hERG rescue, KCNQ1 inh, Kir21 inh, KCNK9 block, KCNQ1 act)
CCc1ccccc1NC(=O)c1cc([N+](=O)[O-])ccc1N1CCOCC1	none
O=C1[C@@H]2[C@@H]3C[C@@H]([C@H]4ON=C(c5ccc(Cl)cc5Cl)[C@@H]34)[C@@H]2C(=O)N1C1CCCCC1	none | KCNK9 block conf inactive | Kir2-1 spec inactive | KCNK9 uninduced inactive
O=[N+]([O-])c1cc(Cl)ccc1N1CCN(c2ccccc2O)CC1	KCNK9 block -8.5 | KCNK9 block conf inactive | Kir2-1 spec inactive | KCNK9 uninduced 25%
C#CCn1c(S(=O)(=O)Cc2ccc(F)cc2)nc(-c2ccccc2)c1-c1ccccc1	KCNK9 block -14 | KCNK9 block conf 61% | Kir2-1 spec inactive | KCNK9 uninduced 31%
COc1cccc(C(N)=O)c1	none
CN(C)CCCN(C(=O)c1ccc([N+](=O)[O-])s1)c1nc2cc3c(cc2s1)OCCO3	none
Cc1ccc(O)c(C(=O)c2cc(C(=O)NCCc3ccccc3)c(=O)n(CCc3ccccc3)c2)c1	KCNQ1 inh 6 | KCNK9 block conf inactive | Kir2-1 spec inactive | KCNK9 uninduced inactive
COc1ccccc1CN1CCc2c([nH]c3ccccc23)C1	none
O=C1CSC(c2ccc3c(c2)OCO3)N1c1ccc(Oc2ccccc2)cc1 (stereo unspecified)	KCNK9 block -14 | KCNK9 block conf 50% | Kir2-1 spec inactive | KCNK9 uninduced inactive
COc1cccc(NC(=O)Cn2c(=O)n(-c3ccccc3)c(=O)c3sccc32)c1	none
O=c1oc2ccccc2c(Nc2cc3ccccc3cc2O)c1[N+](=O)[O-]	none | KCNK9 block conf inactive | Kir2-1 spec inactive | KCNK9 uninduced inactive
COc1ccc2cc(C(=O)C3CCCN(C(=O)/C=C/c4ccccn4)C3)ccc2c1 (stereo unspecified)	none | KCNK9 block conf inactive | Kir2-1 spec inactive | KCNK9 uninduced inactive
COc1ccc(-n2c(C)cc(C(=O)Cn3nc(C(=O)O)c4ccccc4c3=O)c2C)cc1	none | KCNK9 block conf inactive | Kir2-1 spec inactive | KCNK9 uninduced inactive
